Screening data as filed in PubChem.
MrgX1 ag: agonists of human MrgX1 receptor; MrgX1-HEK293 cells, Fluo-4 calcium fluorescence, agonist mode; stronger effect = higher value; B-score at 10 µM; hit rate 0.44% among 310,000; AID 588627;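 active means calcium response B-score plate-corrected fluorescence ratio at least 3 library SD, with starting fluorescence B-score inside 5 SD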
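Test system: HEK293 cells stably expressing human MrgX1 receptor; amount: 15,000 cells per well; doses: compound delivered in addition one of three; times: overnight plating before 1 h dye loading; detection: Fluo-4 NW calcium-flux fluorescence, kinetic read; read-out basis: B-scored fluorescence response ratio; controls: positive and negative controls per plate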
MrgX1 antag: antagonists of human MrgX1 receptor; MRGX1-HEK293 calcium flux, Fluo-4, BAM8-22 antagonism; stronger effect = lower value; B-score at 10 µM; hit rate 1.3% among 310,000;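 active means calcium-response B-score plate-corrected more than 3 library SD below zero, starting fluorescence within 5 deviations, no agonist response on first addition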;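 further: peak minus trough fluorescence over baseline after final BAM8-22 challenge near maximal dose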
RGS4 pot: RGS4 potentiation or activation. B-score at 10 µM. hit rate 0.92% among 310,000. HEK293 M3R/inducible RGS4, carbachol calcium flux Fluo4; stronger effect = lower value;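 active means B-score of the integrated calcium signal more than 4 SD below the library mean, with starting fluorescence not abnormally high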;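 further: negative B-score means reduced calcium response which marks RGS4 activation or potentiation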
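Reagent: ECmax carbachol challenge; Test system: M3R-expressing HEK293 line, RGS4 induced by doxycycline; Schedule: overnight RGS4 induction, 30 min dye load 37 °C, 20 min compound RT; Detection: calcium dye Fluo4 fluorescence; Read-out: Agonist-evoked peak-minus-minimum fluorescence over baseline, integrated ratio, B score.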
RGS4 block: inhibitors of human RGS4 | HEK293 M3R/RGS4 inducible, Fluo-4 calcium flux; stronger effect = higher value; triggered by carbachol at its EC20 | B-score at 10 µM | hit rate 0.45% among 310,000 | AID 463165;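 active means B-score, a plate-corrected calcium signal, over three deviations above library mean, with baseline fluorescence within five deviations of library mean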;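 further: RGS4 expression induced by doxycycline in cells with stable M3 receptor; B-score is computed from the integrated fluorescence ratio over baseline after carbachol; higher B-score means a larger calcium signal and so more RGS4 inhibition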
Target sequence (P49798 whole entry, looked up): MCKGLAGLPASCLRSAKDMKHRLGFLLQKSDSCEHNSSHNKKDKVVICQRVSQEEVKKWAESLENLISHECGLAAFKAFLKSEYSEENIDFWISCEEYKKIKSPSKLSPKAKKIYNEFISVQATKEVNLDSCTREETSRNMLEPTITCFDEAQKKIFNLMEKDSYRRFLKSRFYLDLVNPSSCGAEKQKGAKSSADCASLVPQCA
MrgX1 allo act: human MrgX1 positive allosteric modulation, primary screen | Q96LB2 | MrgX1-HEK293, Fluo-4 calcium flux, FDSS; stronger effect = higher value | AID 588675 | hit rate 0.63% among 310,000 | B-score at 10 µM;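 active means plate-corrected calcium response at least 3 library SD above typical, normal starting fluorescence, not activating the receptor alone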;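 further: compound read alongside a low EC10 to EC30 dose of BAM8-22 agonist; peak minus trough fluorescence over baseline measured at the second addition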
* hit, by the source's call; i = inactive; . = not tested or not shown. Rows were chosen to be rich in hits. Some 3.5% of all compounds tested hit in one or more screens of this group.

SMILES	MrgX1 ag	MrgX1 antag	RGS4 pot	RGS4 block	MrgX1 allo act
OCCNc1ncnc2c1c(-c1ccccc1)c(-c1ccccc1)n2Cc1ccco1	i	i	i	i	i
N#Cc1cc2c(nc1SCc1ccc(Cl)cc1)CCCC2	i	i	-7*	i	i
COc1cccc(NC(=O)CN(C)C(=O)CCNC(=O)c2ccc(Br)cc2)c1	i	-8.9*	i	i	i
CCN(CC)CCCn1c2c(c(SCC(=O)Nc3cc(OC)cc(OC)c3)nc1=O)CCC2	i	i	i	i	i
Cn1c(Cc2cccc3ccccc23)nnc1SCc1ccc([N+](=O)[O-])cc1	i	-8.6*	i	i	i
Cc1ccc2nc(-c3ccccc3)cc(C(=O)N(C)CC(=O)Nc3ccccc3Br)c2c1	i	i	-9.2*	i	i
CCCCc1cc(=O)oc2cc(C)cc(OCC(=O)NC(Cc3ccc(Cl)cc3)C(=O)O)c12 (stereo unspecified)	i	i	-8.4*	i	i
COc1cccc(NC(=S)NCCc2ccccn2)c1	i	i	i	i	i
CN(C1CCCCC1)S(=O)(=O)c1ccc2c(c1)c(=O)c(C(=O)NCCN1CCCC1)cn2C	i	-4.6*	i	i	i
COCc1cc(Sc2cccc(Cl)c2Cl)nc(-c2ccccc2)n1	i	i	i	i	8*
O=C(c1cccs1)N1CCN(C23CC4CC(CC(C4)C2)C3)CC1	i	i	-7.3*	i	i
CN1CCC(OC(=O)COc2ccc(Br)cc2)CC1	i	i	-7.5*	i	i
O=c1/c(=C\c2cc([N+](=O)[O-])cc([N+](=O)[O-])c2O)sc2nc3ccccc3n12	29*	i	.	.	i
COc1ccc(N=C2S/C(=C\c3ccc(N4CCOCC4)o3)C(=O)N2CCc2c[nH]c3ccccc23)cc1	i	-7.1*	i	i	i
O=C(Nc1ccccc1)Nc1ccccc1NS(=O)(=O)c1cccs1	i	i	i	i	i
c1ccc2c(c1)OCC(c1csc3ncnc(N4CCCCC4)c13)O2 (stereo unspecified)	i	i	i	i	i
C=CCSc1nc(N)c(C(=O)Nc2ccccc2)cc1C#N	i	i	i	i	i
COC(=O)c1sc(NC(=S)NNC(=O)c2c(Br)c(C)nn2C)c(C(=O)OC)c1C	i	-5.1*	i	i	i
Cc1cc(C)c(S(=O)(=O)N2CCCOC2CNC(=O)C(=O)NCc2cccs2)c(C)c1 (stereo unspecified)	i	i	i	i	i
CC(/C=C1\NC(=S)NC1=O)=C\c1ccccc1	i	-5.1*	i	i	i
CC(OC(=O)c1ccccc1CCc1ccccc1)C(N)=O (stereo unspecified)	i	i	i	i	i
Cc1ccc(S(=O)(=O)Nc2ccc(Oc3cccnc3)nc2)cc1	i	i	i	i	i
CCCN1C(=S)c2ccccc2C1c1ccccc1 (stereo unspecified)	i	i	i	i	i
Cc1onc(-c2ccccc2)c1C(=O)NCc1ccc2c(c1)OCO2	i	i	i	i	i
O=C(NNC(=O)c1cc(-c2cccc(Br)c2)nc2ccccc12)c1csc(N2CCOCC2)n1	i	i	-7.6*	i	i
SMILES	MrgX1 ag	MrgX1 antag	RGS4 pot	RGS4 block	MrgX1 allo act
C#CCNC(=O)C1=C[C@@H](c2ccc(C#C)cc2)[C@H](CCCO)[C@@H](OCC)O1	i	-8.4*	i	i	i
COc1ccc(CCNC(=O)/C(C#N)=C2\N=C(NC(=O)c3ccco3)c3ccccc32)cc1	i	-4.7*	i	i	i
COC(=O)c1ccccc1NC(=O)COc1ccccc1[N+](=O)[O-]	i	-4.6*	i	i	i
COc1c(CC=C(C)C)c(O)cc2oc(=O)c3c4ccc(O)cc4oc3c12	i	-11*	i	i	i
Cc1cccc(N2CCN(C(=O)c3ccc(CS(=O)Cc4ccc(Cl)cc4)o3)CC2)c1C (stereo unspecified)	i	i	i	i	i
O=[N+]([O-])c1ccc(-c2csc(N3CCCCCC3)n2)cc1	i	i	i	i	9.1*
COCCN1CCN(C(=O)c2ccc3nc(Cc4ccc(OC)c(OC)c4)oc3c2)CC1	i	-5.9*	i	i	i
CC1(C)CC[C@]2(C(=O)O)CC[C@]3(C)C(=CC[C@@H]4[C@@]5(C)CC[C@H](O)C(C)(C)[C@@H]5CC[C@]43C)[C@@H]2C1	i	i	.	.	i
Cc1ccc(CNC(=O)C2CCC(=O)N(CCc3ccc(Cl)cc3)C2)cc1 (stereo unspecified)	i	i	i	i	i
